# T cruzi growth – T. cruzi intracellular proliferation inhibitors, primary screen, cell-based, beta-gal Tulahuen parasites, NIH3T3 host, luminescence | T. cruzi beta-gal in NIH3T3, GalScreen luminescence, 90 h | AID 624255, 2012 | actives 5.9% (n = 77,000) | inhibition, % at 8.34 µM;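 active = mean inhibition above about 93%, with at least 55% of replicates each passing it, limit read from the data, passing the limit was not always enough; inconclusive = only one of those two conditions holds; inactive = neither condition holds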
# IDH1 mut inh – inhibitors of IDH1 R132H reductase, primary screen, biochemical, plate reader, single point; Isocitrate dehydrogenase [NADP] cytoplasmic (Homo sapiens), O75874; diaphorase/resazurin fluorescence, 60 min; inhibition, % at 10 µM; actives 0.18% (n = 70,000); in the data active = inhibition above about 34%; inconclusive = no clear call, values can overlap the other calls; inactive = below about 11%;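 note: 0% = DMSO and 100% = no enzyme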
# Target sequence (O75874 whole entry R132H): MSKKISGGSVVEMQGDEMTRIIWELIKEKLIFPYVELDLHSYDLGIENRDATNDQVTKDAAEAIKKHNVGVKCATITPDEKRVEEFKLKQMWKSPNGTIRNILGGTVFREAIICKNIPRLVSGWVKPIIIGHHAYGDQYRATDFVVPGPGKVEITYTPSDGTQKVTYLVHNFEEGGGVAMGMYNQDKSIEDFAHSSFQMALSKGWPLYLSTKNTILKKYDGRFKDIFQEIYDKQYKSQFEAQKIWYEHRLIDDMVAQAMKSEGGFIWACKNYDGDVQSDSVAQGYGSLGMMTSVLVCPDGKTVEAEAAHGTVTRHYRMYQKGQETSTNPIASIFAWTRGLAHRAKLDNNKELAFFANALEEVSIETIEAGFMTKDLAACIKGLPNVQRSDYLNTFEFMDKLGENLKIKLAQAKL
# Pf Dd2 inh – P. falciparum Dd2 growth inhibitors, primary screen, SYBR Green fluorescence, single dose replicates | activity change, % at 10 µM | actives 2.3% (n = 94,000) | 72 h; stronger effect = lower value; in the data active = activity change below about -80%; inconclusive = no clear call, values can overlap the other calls
# GASC1 inh – inhibitors of GASC-1 (KDM4C) histone demethylase, primary screen, biochemical, single concentration HTS; Lysine-specific demethylase 4C (Homo sapiens), Q9H3R0; GST-KDM4C 2-372, H3K9me3 peptide, LANCE TR-FRET; inhibition, % at 12.5 µM; actives 0.15% (n = 96,000); AID 720574, 2013;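 active = mean replicate inhibition above about 25%, with at least 55% of replicates also reaching it, limit read from the data, passing the limit was not always enough; inconclusive = only one of those two conditions met; inactive = neither condition met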
#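 Test system – GST-tagged GASC-1 (JMJD2C) catalytic fragment, aa 2-372 · Medium – HEPES buffer, pH 7.5, plus ascorbate · Reagent – H3K9me3 peptide with Fe(II)/2OG · Compound – one test concentration per compound · Timing – 30 min reaction, 60 min detection, RT · Technique – TR-FRET with Eu antibody and ULight streptavidin, EDTA stop · Read-out basis – inhibition from TR-FRET ratio decrease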
# * marks the source's active call; other numbers are inactive results; u = inconclusive; x = not tested or not shown; ! = a repeat was not active. Most compounds without a hit are left out; they make up all but 5.8% or so of the library.
SMILES,T cruzi growth,IDH1 mut inh,Pf Dd2 inh,GASC1 inh
C[C@@H]1CCCCO[C@H](CN(C)S(=O)(=O)c2ccc(F)cc2)[C@@H](C)CN([C@H](C)CO)C(=O)c2cc(NC(=O)Nc3ccc(F)cc3)ccc2O1,49,-1,-31,-1
C[C@@H]1CCCCO[C@@H](CN(C)C(=O)Nc2cccc3ccccc23)[C@@H](C)CN([C@@H](C)CO)C(=O)c2cc(NC(=O)Cc3ccccc3)ccc2O1,x,-1,-92*,0
C[C@H]1CN([C@@H](C)CO)C(=O)c2c(c3ccccc3n2C)-c2ccccc2CO[C@@H]1CN(C)S(=O)(=O)c1ccc(Cl)cc1,58,x,-85*,-1
O=c1cc(-c2ccc(O)cc2)oc2cc(O[C@@H]3O[C@H](CO)[C@@H](O)[C@H](O)[C@H]3O[C@H]3OC[C@](O)(CO)[C@H]3O)ccc12,x,0,x,x
CS(=O)(=O)N(CC(=O)Nc1c(F)cccc1F)C1CCCCC1,x,0,x,x
C[C@H]1CN([C@@H](C)CO)C(=O)c2cc(NC(=O)Cc3cn(C)c4ccccc34)ccc2O[C@H]1CN(C)S(=O)(=O)c1cccs1,62,0,-90*,-2
CO[C@H]1CN(C)C(=O)c2ccc(NC(=O)C3CCCC3)cc2OC[C@H](C)N(C(C)=O)C[C@H]1C,x,0,x,47*
C[C@H](CO)N1C[C@H](C)[C@@H](CN(C)Cc2ccccc2)OCCCC[C@H](C)Oc2ccc(NC(=O)c3ccncc3)cc2C1=O,74,x,15,-1
COc1ccc(NC(=O)N2CCC3(CC2)CN(CC2CC2)[C@H](CO)c2c3c3ccc(OC)cc3n2C)cc1,x,x,-85*,0
COc1ccc(S(=O)(=O)Nc2ccc3c(c2)C(=O)N([C@H](C)CO)C[C@H](C)[C@@H](CN(C)S(=O)(=O)c2ccc(OC)cc2)O3)cc1,x,1,-86*,2
Cc1ccc(S(=O)(=O)NCC(C)O)cc1-c1nnc2c3ccccc3c(C)nn12 (stereo not given),x,0,x,x
COc1ccc(CN(C)C[C@@H]2Oc3c(NC(=O)c4ccc(-c5nccs5)cc4)cccc3C(=O)N([C@@H](C)CO)C[C@H]2C)cc1,8,-3,-90*,x
C[C@@H]1CCCCO[C@@H](CN(C)S(=O)(=O)c2ccc(F)cc2)[C@@H](C)CN([C@@H](C)CO)C(=O)c2cc(NC(=O)Nc3ccc(C(F)(F)F)cc3)ccc2O1,93,x,-79,-1
Cc1ccc(S(=O)(=O)Nc2ccc3c(c2)CC(=O)N([C@H](C)CO)C[C@H](C)[C@@H](CN(C)Cc2ccc(C(=O)Nc4ccccc4N)cc2)O3)cc1,x,-3,-85*,-1
C[C@@H]1CN([C@@H](C)CO)C(=O)c2cc(NC(=O)Cc3ccccc3)ccc2O[C@@H](C)CCCCO[C@@H]1CN(C)C(=O)Nc1cccc2ccccc12,1,4,-94*,-2
C[C@H]1CN([C@@H](C)CO)S(=O)(=O)c2ccc(/C=C/c3ccccc3)cc2O[C@@H]1CN(C)C(=O)c1ccccc1,125*,0,-73,-5
COc1cc(O)c(OC)c2c1C(=O)CC(c1ccccc1)O2 (stereo not given),x,-1,x,x
Cc1ccccc1S(=O)(=O)N1[C@H](C#N)[C@@H](c2ccc(C#CC3CC3)cc2)[C@@H]1CO,74,x,-85*,0
N#Cc1ccc(NC(=O)c2ccc(Br)o2)cc1,x,-1,x,x
CC(C)(C)C(=O)COc1cccc(NC(=O)c2ccc([N+](=O)[O-])cc2)c1,x,0,x,x
C[C@@H]1CN([C@H](C)CO)C(=O)c2cc(NC(=O)Nc3ccc(C(F)(F)F)cc3)ccc2O[C@@H](C)CCCCO[C@@H]1CN(C)Cc1ccc(Cl)c(Cl)c1,48,x,-87*,-1
COc1cccc(OC)c1C(=O)Nc1cccc(-c2nc3ncccc3o2)c1,x,2,x,x
O=C(CSC1CC(=O)N(c2ccccc2)C1=O)Nc1ccc(Cl)c(Cl)c1 (stereo not given),x,0,x,x
O=C(COc1ccc(Cl)cc1)Nc1ccc2oc(-c3cccc(F)c3)nc2c1,x,0,x,x
C[C@@H]1CN([C@H](C)CO)C(=O)CCCn2cc(nn2)CO[C@@H]1CN(C)C(=O)Nc1cccc(F)c1,11,x,9,-1
SMILES,T cruzi growth,IDH1 mut inh,Pf Dd2 inh,GASC1 inh
CCC(=O)N1CC[C@@H]2[C@H]1c1cc(-c3cccc(F)c3)ccc1N(C)[C@H]2CO,62,x,-2,1
O=C(C1CC1)N1CCCCN2[C@@H](CO)[C@H](c3ccc(C#CC4CCCC4)cc3)[C@@H]2C1,95,x,3,-1
CCc1c(C)sc(NC(=O)c2cc(-c3cccnc3)nc3ccc(Cl)cc23)c1C(=O)N1CCOCC1,x,0,x,x
C[C@H]1CN([C@@H](C)CO)C(=O)Cc2cc(NC(=O)Nc3cccc4ccccc34)ccc2O[C@H]1CN(C)Cc1ccc(Oc2ccccc2)cc1,60,0,-7,-2
N#C[C@H]1[C@@H](c2ccc(C#Cc3ccccc3F)cc2)[C@@H](CO)N1C(=O)C1CCCCC1,91,0,-93*,-5
C[C@@H]1CN([C@@H](C)CO)C(=O)c2cc(NC(=O)Cc3ccccc3)ccc2O[C@@H](C)CCCCO[C@@H]1CN(C)S(=O)(=O)c1ccc(F)cc1,54,0,-87*,-1
COc1cc2c(cc1NC(=O)CSc1nnc(-c3cnccn3)n1-c1ccccc1)oc1ccccc12,x,1,x,x
CO[C@H]1CN(C)C(=O)c2ccc(NC(=O)c3cccc(F)c3)cc2OC[C@H](C)N(C)C[C@H]1C,-36,2,-52,38*
O=C(Nc1ccncc1)Nc1c(Cl)cc(Cl)cc1Cl,x,9,x,x
COc1ccc(CN(C)C[C@H]2OCCCC[C@H](C)Oc3ccc(NC(=O)Nc4ccc(F)cc4)cc3C(=O)N([C@@H](C)CO)C[C@H]2C)cc1,76,1,-83*,9
Cc1ccc(S(=O)(=O)Nc2ccc3c(c2)CC(=O)N([C@@H](C)CO)C[C@@H](C)[C@@H](CN(C)Cc2ccc4c(c2)OCO4)O3)cc1,62,2,25,-1
C[C@H](CO)N1C[C@H](C)[C@H](CN(C)CC2CC2)Oc2ccc(NC(=O)Nc3ccccc3)cc2CC1=O,-27,1,-89*,-3
O=C(c1ccccc1)N1CC(=O)N(OCc2ccccc2)C1c1cccs1 (stereo not given),x,3,x,x
CC(C)c1cn(CC[C@@H]2CC[C@H](N)[C@@H](CO)O2)nn1,-16,1,21,38*
CCCNC(=O)N1[C@H](CO)[C@@H](c2ccccc2)[C@H]1CNC(=O)c1cccc(F)c1,-15,x,-54,-4
C[C@@H]1CN([C@@H](C)CO)C(=O)c2cc(NC(=O)Cc3cn(C)c4ccccc34)ccc2O[C@@H]1CN(C)Cc1ccc(Cl)c(Cl)c1,84,-6,-20,-1
C[C@@H]1CN([C@@H](C)CO)C(=O)c2cccc(NC(=O)c3nc4ccccc4s3)c2O[C@H]1CN(C)C(=O)NC1CCCCC1,0,-2,-89*,1
